# High-throughput results deposited in PubChem BioAssay by several laboratories.
# MsrA inh – inhibitors of bovine MsrA. purified bovine MsrA, absorbance read-out. AID 651718. actives 0.75% (n = 360,000). inhibition, % at 15.5 µM; in the data active = inhibition above about 4.5%;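 note: 0% = vehicle wells with enzyme and 100% = reference inhibitor wells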
# SKN-1 block – C. elegans SKN-1 inhibition; C. elegans VP596 Pgst-4::GFP/RFP ratio, acrylamide-induced, 24 h; inhibition, % at 21.8 µM; actives 0.49% (n = 360,000); AID 624304;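 active = interference check ratio from 0.5 to 1.5 plus GFP to RFP signal ratio inhibition reaching or exceeding a fixed threshold, cut at about 30% in these data, passing the limit was not always enough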
# MsrA act – activates bovine MsrA enzyme; purified bovine MsrA, absorbance read-out; activation, % at 10.6 µM; AID 602163; actives 0.3% (n = 360,000); in the data active = activation above about 7.5%;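 note: 0% = vehicle and 100% = reference activator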
# p-CIP stab down – compounds decreasing mouse p/CIP protein stability. Q05BA5. decrease of EGFP signal, % at 10 µM. F442A p/CIP-EGFP cells, EGFP fluorescence, 16 h. actives 0.01% (n = 290,000);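 active = EGFP signal decrease of at least 30% at 10 µM or well 3 SD below plate mean, unless failing retest; inactive = the rest, including hits failing retest or dose response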
# MT1-MMP act inh – MT1-MMP (human) activation inhibition | HT1080 RFP-PRO-GFP cells, GFP/RFP ratio fluorescence, overnight; percent of plate control window, DMSO zero | GFP/RFP ratio change, % at 20 µM | actives 0.061% (n = 360,000);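 active = GFP/RFP ratio change of at least 30% with cell ATP level not reduced by more than half and red fluorescence within 50% of control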
#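 Test system: HT1080 cells expressing an RFP-PRO-GFP fluorescent reporter construct / Compound dosing: single-point 20 µM compound, 1% DMSO / Schedule: cells overnight before dosing, compound overnight, 37 °C, 5% CO2 / Evaluation: GFP/RFP fluorescence ratio / Control set: DMSO and RFP-L50D-GFP cell wells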
# MsrA activ conf – bovine methionine sulfoxide reductase A activation confirmed. shares compounds with MsrA act. purified bovine MsrA, absorbance read-out. activation, % at 10.6 µM. actives 12% (n = 1,000); in the data active = activation above about 4%;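 note: enzyme coupled to thioredoxin and thioredoxin reductase with NADPH; 0% = vehicle wells and 100% = reference activator wells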
# The depositor's hits bear a star; nt = not tested or not shown. Hits are enriched below; roughly 1.6% of the tested compounds scored in any of these assays.
SMILES,MsrA inh,SKN-1 block,MsrA act,p-CIP stab down,MT1-MMP act inh,MsrA activ conf
Cc1nn(CCC(=O)NNC(=S)Nc2cccc(Cl)c2)c(C)c1[N+](=O)[O-],0.2,-15.3,11.1*,-11.1,11.4,0.0
COc1ccccc1/C=N/NC(=O)c1ccc(=O)n(C)c1,3.5,-1.6,-9.5,-1.0,-0.7,nt
CCCN1C(=O)N(C)C(N(O)C(=O)NC)C1(C)C (stereo not drawn),0.7,14.6,14.4*,-6.0,10.3,0.5
Cc1cccc(C)c1NC(=O)N1CCC(n2c(=O)[nH]c3ccccc32)CC1,-1.0,-14.2,7.8*,-6.8,4.9,-1.3
CCOc1ccc(-c2nnc(NC3=NCCCCC3)o2)cc1,0.5,17.0,10.2*,-3.1,2.7,0.0
Cc1ccc(NC(=O)C(C)OC(=O)c2ccc(NC(=O)CC#N)cc2)cc1S(=O)(=O)N1CCOCC1 (stereo not drawn),-0.9,6.6,9.5*,nt,-4.5,-1.6
COc1ccc(Cc2nnc(NC(=O)Nc3ccccc3F)s2)cc1OC,-0.7,27.0,11.0*,-7.9,2.4,-1.2
CCCNS(=O)(=O)c1ccc(OCC(=O)NCc2ccco2)cc1,-0.4,-3.1,16.1*,-0.6,-0.8,1.4
CC(=O)Nc1nnc(Cc2ccccc2)s1,-0.7,-22.1,8.6*,-3.8,-5.9,-2.8
COc1cc(/C=N/NC(=O)c2cccc([N+](=O)[O-])c2)ccc1OCc1ccc(C)cc1,-1.1,24.7,8.3*,-4.5,7.8,-1.4
COC(=O)C1=C(C)N(Cc2ccccc2C(F)(F)F)C(=NCc2ccc(OC)cc2)NC1c1ccc(C(F)(F)F)cc1 (stereo not drawn),0.5,nt,nt,nt,nt,nt
Nn1c(SCC(=O)Nc2ccc(F)c(F)c2)nnc1C1CCCCC1,0.0,-6.0,9.3*,-6.4,1.2,-1.7
CN(Cc1ccccc1)C(=O)c1csc([C@@H]2C[C@H](O)[C@@H](CO)O2)n1,-0.2,10.0,9.3*,nt,0.2,-0.8
Cc1cc(NC(=O)CCCC(=O)OCC(F)(F)C(F)F)cc(C)c1C(=O)O,-0.6,21.7,8.3*,-8.8,2.3,-2.9
COc1ccccc1C(=O)N1CCC2CCN(C(=O)OC(C)(C)C)C2C1 (stereo not drawn),0.7,nt,nt,nt,nt,nt
CN(C(=O)c1cccc(NC(=O)Cc2cccc(NC(=O)C3CCN(C(=O)c4ccccc4)CC3)c2)c1)C1CC1,-1.1,12.7,8.7*,nt,2.9,-0.6
CNC(=O)N(O)C1N(C)C(=O)N(CC(=O)OC)C1(C)C (stereo not drawn),-1.1,-25.1,-13.6,9.0,1.4,nt
CC(C)N(C#N)c1nc(N2CCOCC2)nc(N2CCOCC2)n1,0.2,3.8,17.3*,-3.5,2.3,-4.1
O=[N+]([O-])c1ccc(-[n+]2ccc3ccccc3c2)c([N+](=O)[O-])c1,2.3,31.5,11.4*,nt,6.6,2.8
O=C1NC(=O)C2C3C=CC(C12)C1C(=O)NC(=O)C31 (stereo not drawn),-0.6,nt,nt,nt,nt,nt
COc1ccccc1/C=N/NC(=O)c1ccc(NC(=O)c2cccc([N+](=O)[O-])c2)cc1,nt,nt,nt,11.4,nt,nt
Cc1ccc(-c2ccc(/C=N/NC(=O)CN3CCCC3)o2)cc1Cl,1.6,12.1,8.8*,6.4,-8.4,0.6
COc1cccc(/C=N/NC(=O)c2cccc(N3CCCC3=O)c2)c1,-1.1,18.6,-2.5,-10.8,0.7,nt
CCCN1CCCCC(NC(=O)c2ccc(-c3ccccc3)cc2)C1=O (stereo not drawn),1.0,nt,nt,nt,nt,nt
CC(=O)N(C)C[C@@H]1Oc2cc(Br)ccc2S(=O)(=O)N([C@H](C)CO)C[C@@H]1C,0.7,nt,nt,nt,nt,nt
SMILES,MsrA inh,SKN-1 block,MsrA act,p-CIP stab down,MT1-MMP act inh,MsrA activ conf
CCOC(=O)C1=C(C)N(C)C(=O)NC1c1c(C)nn(-c2ccc(C)cc2)c1Cl (stereo not drawn),0.1,9.2,12.9*,-5.9,7.5,1.0
CC(=O)Nc1ccc(SC[C@H](Cc2ccccc2)N2CC[C@@H](O)CCC2=O)cc1,0.3,-1.8,9.3*,nt,0.3,-1.3
COCCN(CCOC)Cc1cc(=O)oc2cc(C)ccc12,0.9,-3.6,12.2*,nt,3.9,-1.3
Cc1cc(C(=O)CSc2nnc(NCc3ccccc3)s2)c(C)n1C,1.1,0.9,-6.4,-5.2,-2.5,nt
Cc1[nH]c2ccccc2c1CC(=O)Nc1ccc(Nc2cccnc2)c(-c2ccc(OC(F)(F)F)cc2)c1,1.6,nt,nt,nt,nt,nt
CCOC(=O)N1CCN(CC(=O)c2ccc(O)c(C)c2O)CC1,1.6,6.5,-2.6,-1.9,-0.1,nt
Fc1ccc(C(c2ccc(F)cc2)N2CCN(C/C=C/c3ccccc3)CC2)cc1,-1.0,-11.2,8.4*,1.0,-11.5,-2.1
COc1ccc(-c2noc(CSc3nnc(-c4ccncc4)n3-c3ccc(F)cc3)n2)cc1OC,1.6,0.1,17.9*,4.0,-1.4,-0.4
Cc1cccc(N2CCN(S(=O)(=O)c3ccc(-c4coc(C)n4)cc3)CC2C)c1 (stereo not drawn),-0.2,1.7,7.7*,-1.2,-1.8,-1.2
CC1(C)CC(=O)C2=C(C1)N(Cc1ccco1)C(=O)C2(NC(=O)c1cccnc1)C(F)(F)F (stereo not drawn),0.1,-2.5,8.2*,-12.7,-0.3,-1.8
Nc1ccc(-c2nc3cc(N)ccc3o2)cc1,4.1,19.0,-7.6,-0.6,0.5,nt
O=C(N/N=C/c1ccccn1)c1c[nH]c2ccccc12,2.2,-8.6,-1.5,2.5,1.9,nt
O=C(Cc1c[nH]c2ccccc12)Nc1ccc(Nc2cccnc2)c(-c2ccc(Cl)c(Cl)c2)c1,0.2,nt,nt,nt,nt,nt
CNC(=O)c1ccccc1C1(O)c2ccccc2CCc2ccccc21,0.1,nt,nt,nt,nt,nt
COc1ccccc1OCC(=O)N/N=C/C=C/c1ccc([N+](=O)[O-])o1,1.3,3.2,10.0*,1.3,-11.3,2.5
Cc1cccc(C(=O)N/N=C/c2ccc[nH]2)c1,4.3,7.6,-7.0,1.2,6.5,nt
CC(C)(C)c1ccc(/C=N/NC(=S)Nc2cccnc2)cc1,nt,nt,nt,-1.6,nt,nt
COc1ccc(C2CC(=O)C(c3ccccc3OC)=CN2Cc2ccccc2)cc1 (stereo not drawn),2.0,nt,nt,nt,nt,nt
CCOC(=O)NC1(C(F)(F)F)C(=O)N(Cc2ccccc2)C2=C1C(=O)CC(C)(C)C2 (stereo not drawn),1.1,9.6,11.6*,-3.1,-1.7,-1.1
O=[N+]([O-])c1ccc(N2CCCC2)cc1NC(c1ccccc1)c1ccccc1,0.4,-1.3,-3.4,-16.7,-3.4,nt
CSc1cccc(N2C(=O)C3CCCN3C2=S)c1 (stereo not drawn),-1.2,12.9,8.1*,2.2,-1.6,0.9
Cc1ccc(NCc2nnc3n2CCCCC3)c(C)c1,-0.3,-8.6,8.2*,1.6,2.1,-0.7
COCCN(CCOC)Cc1cc(=O)oc2cc3c(cc12)CCC3,0.5,9.9,0.9,-6.0,1.0,nt
CCn1c2c(n(C(C)=O)c1=O)C[C@@H](c1ccccc1)[C@@H](C)[C@@H](C(=O)N1CCCC1)C2,-0.2,nt,nt,nt,nt,nt
